Assay results: ChEMBL document CHEMBL2346620, “Design, synthesis and antithrombotic evaluation of novel dabigatran prodrugs containing methyl ferulate” (Bioorg Med Chem Lett, 2013)
pIC50, pKi: −log10 of the molar value. Active and inactive are the calls of the source. The rule behind the calls is not given here.

Assays:
Platelet [1] = experiment: Inhibition of ADP-induced rabbit platelet aggregation compound pre-incubated in rabbit liver microsomal suspension; type: functional, microsomes, Microsome; conditions: Oryctolagus cuniculus
In short: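 Before the in vitro assay, prodrugs were incubated in rabbit liver microsomal suspension. Rabbit platelet aggregation was then induced with ADP. IC50 is the drug concentration giving half-maximal inhibition of aggregation. Mean ± SD from six independent experiments.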

Rattus norvegicus = experiment: Antithrombotic activity in intragastrically dosed rat venous thrombosis model; type: functional; conditions: po
In short: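 Reyers rat venous thrombosis model with intragastric dosing over 0.1–20 mg/kg, and a vehicle-treated control group. Read-out is dry clot weight. Eight animals per group, mean ± SD. ED50 is taken from the dose–response curve of clot weight against log dose (μmol/kg).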

Platelet [2] = experiment: Inhibition of thrombin-induced rabbit platelet aggregation compound pre-incubated in rabbit liver microsomal suspension; type: functional, microsomes, Microsome; conditions: Oryctolagus cuniculus
In short: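 Each compound was first incubated in rabbit liver microsomal suspension, then tested in rabbit platelet aggregation induced by thrombin. IC50 is the concentration giving half-maximal inhibition of aggregation. Mean ± SD of six independent experiments.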

Prothrombin = Prothrombin (Homo sapiens, UniProt P00734); experiment: Binding affinity to human thrombin

| SMILES | pIC50 (Platelet [2]) | also measured |
| --- | --- | --- |
| COc1cc(/C=C/C(=O)O)ccc1O [FERULATE] |  | pIC50 (Platelet [1]): 2.57 |
| CCCCCCOC(=O)/N=C(/N)c1ccc(NCc2nc3cc(C(=O)N(CCC(=O)Oc4ccc(/C=C/C(=O)OC)cc4OC)c4ccccn4)ccc3n2C)cc1 | 6.54 | ED50 (Rattus norvegicus): 3.7 µmol/kg; pIC50 (Platelet [1]): 2.24 |
| CCCCCOC(=O)/N=C(/N)c1ccc(NCc2nc3cc(C(=O)N(CCC(=O)Oc4ccc(/C=C/C(=O)OC)cc4OC)c4ccccn4)ccc3n2C)cc1 | 6.69 |  |
| CCCCCCOC(=O)NC(=N)c1ccc(NCc2nc3cc(C(=O)N(CCC(=O)OCC)c4ccccn4)ccc3n2C)cc1 [DABIGATRAN ETEXILATE] | 6.47 | ED50 (Rattus norvegicus): 7.8 µmol/kg; pKi (Prothrombin): 8.35; inhibition (Platelet [1]; Microsome): inactive |
| COC(=O)/C=C/c1ccc(OC(=O)CCN(C(=O)c2ccc3c(c2)nc(CNc2ccc(/C(N)=N\C(=O)OC)cc2)n3C)c2ccccn2)c(OC)c1 | 6.08 |  |

Now from value to molecule, other results behind:

| pIC50 (Platelet [2]) | SMILES | also measured |
| --- | --- | --- |
| 6.16 | COC(=O)/C=C/c1ccc(OC(=O)CCN(C(=O)c2ccc3c(c2)nc(CNc2ccc(/C(N)=N\C(=O)OCc4ccccc4)cc2)n3C)c2ccccn2)c(OC)c1 |  |
| 6.11 | COC(=O)/C=C/c1ccc(OC(=O)CCN(C(=O)c2ccc3c(c2)nc(CNc2ccc(/C(N)=N\C(=O)OC(C)C)cc2)n3C)c2ccccn2)c(OC)c1 |  |
| 6.22 | COC(=O)/C=C/c1ccc(OC(=O)CCN(C(=O)c2ccc3c(c2)nc(CNc2ccc(/C(N)=N\C(=O)OC(C)(C)C)cc2)n3C)c2ccccn2)c(OC)c1 |  |
| 6.34 | CCOC(=O)/N=C(/N)c1ccc(NCc2nc3cc(C(=O)N(CCC(=O)Oc4ccc(/C=C/C(=O)OC)cc4OC)c4ccccn4)ccc3n2C)cc1 |  |
